TRPC4 potent = allosteric potentiators of mouse TRPC4 channel | HEK293 TRPC4beta/mu-opioid, DAMGO EC20, Fluo-4 Ca2+ flux; hits give high values | B-score at 10 µM | 0.42% of 310,000 active | AID 2227;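 active means B-score of calcium response area above 5 SD of library B-scores, with initial fluorescence ratio within 5 SD of library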;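 further: B-score of integrated fluorescence ratio over time as area under calcium response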
Target sequence (Q9QUQ5 whole entry, looked up): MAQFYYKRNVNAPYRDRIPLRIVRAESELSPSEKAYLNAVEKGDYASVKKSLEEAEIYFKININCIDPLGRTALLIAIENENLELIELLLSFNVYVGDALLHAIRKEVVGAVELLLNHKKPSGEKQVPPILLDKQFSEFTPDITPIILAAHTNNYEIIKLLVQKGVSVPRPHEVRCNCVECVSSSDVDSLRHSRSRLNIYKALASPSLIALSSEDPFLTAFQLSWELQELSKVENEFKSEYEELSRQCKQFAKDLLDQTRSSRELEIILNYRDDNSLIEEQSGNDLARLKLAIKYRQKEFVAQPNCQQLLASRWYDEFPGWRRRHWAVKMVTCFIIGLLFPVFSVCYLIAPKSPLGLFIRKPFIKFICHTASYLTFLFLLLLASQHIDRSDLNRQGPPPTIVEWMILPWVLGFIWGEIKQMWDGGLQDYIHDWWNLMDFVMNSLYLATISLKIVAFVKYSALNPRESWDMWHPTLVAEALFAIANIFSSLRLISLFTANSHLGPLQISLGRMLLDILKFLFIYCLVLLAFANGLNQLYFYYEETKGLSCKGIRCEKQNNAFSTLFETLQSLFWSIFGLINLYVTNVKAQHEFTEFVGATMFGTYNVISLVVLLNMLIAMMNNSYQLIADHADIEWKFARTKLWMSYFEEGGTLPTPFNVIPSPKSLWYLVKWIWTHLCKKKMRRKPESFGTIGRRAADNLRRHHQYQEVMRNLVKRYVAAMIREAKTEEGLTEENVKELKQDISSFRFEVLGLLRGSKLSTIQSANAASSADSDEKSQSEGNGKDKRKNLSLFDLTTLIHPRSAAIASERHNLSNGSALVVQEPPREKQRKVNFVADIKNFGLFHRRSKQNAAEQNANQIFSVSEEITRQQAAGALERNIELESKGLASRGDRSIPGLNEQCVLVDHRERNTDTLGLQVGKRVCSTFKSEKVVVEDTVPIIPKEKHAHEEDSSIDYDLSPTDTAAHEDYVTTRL
TRPC4 block = inhibitors of mouse TRPC4 channel. Q9QUQ5. HEK293 TRPC4beta/mu-opioid, DAMGO-evoked Fluo4 calcium flux; hits give low values. B-score at 10 µM. 0.39% of 300,000 active;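 active means B-score over 3 SD under the library average, no early fluorescence shift, positive overall ratio signal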
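Assay system: HEK293 cells with stable TRPC4beta plus mu-opioid receptor expression; Probe or stimulus: DAMGO in two steps, submaximal then maximal; Dosing: single-point compound dosing; Measured by: Fluo4 calcium-dye fluorescence, kinetic read; Read-out basis: B score from integrated Fluo4 fluorescence ratio.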
TRPC6 inh = mouse TRPC6 channel inhibition | HEK293-TRPC6, membrane potential dye, ACh-evoked depolarization; hits give low values | B-score at 10 µM | 1.1% of 310,000 active | AID 2553;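 active means B-score under library mean minus 3 SD, initial fluorescence not abnormally high, positive integrated signal ratio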;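 further: B-score derived from integrated fluorescence ratio over the kinetic read; more negative B-score means stronger inhibition of depolarization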
TRPC6 activator = activators of mouse TRPC6 channel. Q61143. B-score at 10 µM. 0.13% of 310,000 active. HEK293-TRPC6 membrane potential dye fluorescence; hits give high values;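 active means B-score of the integrated fluorescence ratio above library mean plus 3 SD, and starting fluorescence ratio within library mean plus 5 SD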;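 further: higher score means more depolarization so channel activation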
TRPC4 act = activators of mouse TRPC4 channel; Q9QUQ5; HEK293 TRPC4beta/mu-opioid, Fluo4 calcium fluorescence; hits give high values; B-score at 10 µM; 0.49% of 310,000 active;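 active means B-score above 5 SD of library B-scores, and initial fluorescence ratio not above library mean plus 5 SD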;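 further: positive B-score marks a calcium rise read as TRPC4 activation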
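Test system: HEK293 cells stably co-expressing mouse TRPC4beta and mu-opioid receptor | Schedule: Fluo4 dye loading 45 min at room temperature, 110 s recording | Measured by: Kinetic Fluo4 calcium fluorescence, 5 s baseline at 1 Hz | Evaluation: B score of integrated ratio | Controls: Buffer (low) and maximal DAMGO (high)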
Active calls of the source: *; i = inactive. The list is not random: actives were taken first. Their share in the collection is about 2.3%.

SMILES	TRPC4 potent	TRPC4 block	TRPC6 inh	TRPC6 activator	TRPC4 act
Cc1onc(-c2ccccc2)c1C(=O)NC(=S)NNC(=O)c1ccccc1O	i	i	i	i	247*
COC(=O)CSc1nc2cc(OC)ccc2n1C	i	i	i	i	i
COc1cc(NC(=O)c2cc(CC(C)C)on2)c(OC)cc1Cl	10*	i	i	i	i
C#CCCOC(=O)N1C2=NC(C(=O)OC)=C(C(=O)OC)[C@@H]3N(Cc4ccccc4)c4ccccc4[C@]23C[C@H]1C(=O)OC	10*	i	i	i	i
Cc1cc(Cl)ccc1C(=O)C1CCCN(C(=O)c2cscn2)C1 (stereo unspecified)	i	i	i	i	i
O=C(CCC1CCCCC1)NCCN1C2=NC[C@H](Cc3ccccc3)N2C[C@H]1Cc1ccc(O)cc1	i	i	i	i	i
C/C(=N\NC(=O)COc1ccc(C)cc1C(C)C)c1ccc(-n2ccnc2)cc1	28*	i	i	i	i
COc1cc(OC)c(CN2CCC(Cc3ccccc3)CC2)cc1Br	i	i	i	i	108*
CC(C)C1NC(C(=O)O)Cc2c1[nH]c1ccccc21 (stereo unspecified)	i	-7*	i	i	i
O=C(NNC(=S)NC(=O)c1ccccc1Cl)c1cccc([N+](=O)[O-])c1	i	i	i	i	106*
Cc1c(C)n(C)c2ccc(C(=O)N3CCN(c4ccccn4)CC3)cc12	i	i	i	i	i
CCCCC(=O)N/N=C/c1ccc(-c2ccc([N+](=O)[O-])cc2)o1	i	i	i	i	i
CCOC(=O)c1c(NC(=O)COC(=O)c2ccccn2)sc(C(=O)N(C)C)c1C	i	i	i	i	i
CCOc1ccc(CN(C)CC(=O)Nc2cc(OC)c([N+](=O)[O-])cc2C)cc1	i	i	i	i	i
Cc1cccc(NC(=S)NC2CC3CCCC(C2)N3Cc2ccccc2)c1C (stereo unspecified)	i	i	i	i	65*
CC(=O)OC(C(=O)Nc1ccccc1)C(C)S(=O)(=O)c1ccccc1 (stereo unspecified)	i	i	i	i	i
CN(C)c1ccc(NC(=O)CN2CCC(O)(c3ccccc3)CC2)cc1	i	i	i	i	i
COc1ccccc1NC(=O)COC(=O)c1ccccc1C(=O)N1CCN(c2ccccc2)CC1	11*	i	i	i	i
O=C(COC(=O)C1CC1)Nc1nc(-c2ccc(F)c(F)c2)cs1	i	-6*	i	i	i
CC1CCN(CCc2nc3cc(NS(=O)(=O)c4ccccc4)ccc3n2C)CC1	i	i	i	i	i
CCOC(=O)c1cc(=O)n(Cc2ccccc2C)c2ccccc12	15*	i	i	i	i
O=S(=O)(CCc1nc2ccccc2[nH]1)c1ccc(Br)cc1	i	i	i	i	i
Cn1ncc(C#N)c1/N=C/N(Cc1ccccc1)Cc1ccccc1	16*	i	i	i	i
Cn1cnnc1Sc1nc2c(c(=O)n(C)c(=O)n2C)n1Cc1ccccc1Cl	i	i	i	i	i
COc1ccc(C(CNC(=O)/C=C/c2c(Cl)nc3ccccn23)N(C)C)cc1 (stereo unspecified)	i	i	i	i	249*
C(C#CCCCCCCCCC[n+]1ccccc1)#CCCCCCCCCC[n+]1ccccc1	i	i	i	i	84*
Nc1cc(N2CCCCC2)c([N+](=O)[O-])cc1Cl	i	-6*	i	i	i
COC(=O)[C@H](Cc1ccccc1)NC(=O)c1ccc2ccccc2n1	16*	i	i	i	i
O=S(=O)(c1cccc2cccnc12)N1CCCCC1	i	i	i	i	i
CN(CCc1ccccn1)C1CC(=O)N(c2ccc(Cl)cc2)C1=O (stereo unspecified)	i	i	i	i	148*

Compound activity (PubChem BioAssay)
